# Measured values of several laboratories.
# Protocols differ between the studies behind these lines.
# Effect on: metabolic stability
# Species: human
# Matrix: liver microsomes
Structure (SMILES),conditions,half-life [min]
O=c1c2c([nH]c3cccc(Oc4ccc(OC(F)(F)F)cc4)c13)CCCC2,"1 µM, pH 7.4",12.7
COc1cc(-c2cc(C(C)=O)n3ccccc23)c(OC)cc1Cn1ccnc1,pH 7.4,> 120
CCN(CC)CCNC(=O)c1c(C)[nH]c(/C=C2\C(=O)Nc3ccc(F)cc32)c1C,1 µM,24.3
O=c1c2cc(Cl)ccc2[nH]c(=S)n1Cc1cccnc1,"1 µM, pH 7.4",> 186
O=c1c2c([nH]c3cc(Nc4ccc(OC(F)(F)F)cc4)ccc13)CCCC2,"1 µM, pH 7.4",20.7
Cc1[nH]c(C)c(S(=O)(=O)Nc2ccc(C(F)(F)F)c(Cl)c2)c1C(=O)N(C)C,,8.7
Cc1ccc(OCC(=O)N[C@@H](Cc2c[nH]c3ccccc23)C(=O)OC(C)C)cc1,20 mM,352
O=C(O)Cc1ccccc1Nc1c(Cl)cccc1Cl,"2 µM, pH 7.4",8.3
CCCCN(CCCC)CCCOc1ccc2c(=O)c3c([nH]c2c1)CCCC3,"1 µM, pH 7.4",15.1
CCN(CC)CCNC(=O)c1c(C)[nH]c(/C=C2\C(=O)Nc3ccc(F)cc32)c1C,"1 µM, pH 7.4",27.5
NC(=NCCC[C@@H](C(=O)NCc1ccccc1)n1cc(-c2ccc(-c3ccccc3)cc2)nn1)c1ccc([N+](=O)[O-])o1,,29
CC(C)C(=O)OCc1cc2[nH]c(=S)n(Cc3cccnc3)c(=O)c2cc1Cl,"1 µM, pH 7.4",< 5
O=c1c2ccccc2[nH]c2cc(Oc3ccc(OC(F)(F)F)cc3)ccc12,"1 µM, pH 7.4",> 60
O=c1c2cc(Cl)ccc2[nH]c(=S)n1Cc1ccc(-c2nnn[nH]2)nc1,"1 µM, pH 7.4",> 186
O=c1c2c([nH]c3cc(Oc4ccc(OC(F)(F)F)cc4)c(F)cc13)CCCC2,"1 µM, pH 7.4",19.1
NCc1ccc(-c2nn(Cc3ccccc3)c3ccccc23)o1,,34
CCCN(CCC)CCNc1ccc2c(=O)c3c([nH]c2c1)CCCC3,"1 µM, pH 7.4",> 60
CONC(=O)c1cccc2c1cc(C)n2-c1nc2c(c(NCc3ccccc3)n1)CCCN2,"1 µM, pH 7.4",13.3
